Assay results published in the EternaBench riboswitch data.

System: MS2 coat protein
Test: apparent Kd, MS2 coat protein; higher = weaker binding; RNA-MaP array; FMN 200 µM where present
Summary of the method: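 Green signal from SNAP-549-labelled MS2 coat protein was normalised to red-channel RNA signal and to the median Fmax of control clusters. The protein was titrated from 0.7 or 1.5 nM, doubling to 3 µM, without and then with constant ligand, over designs transcribed by stalled E. coli RNA polymerase on Illumina sequencing-chip clusters, in 100 mM Tris-HCl pH 7.5, 80 mM KCl, 4 mM MgCl2, BSA, DTT, yeast tRNA and Tween-20. The apparent Kd is the median of filtered per-cluster binding-curve fits.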

[1] = designed as: OFF switch for flavin mononucleotide, no ligand
[2] = ligand present: flavin mononucleotide, designed as: OFF switch for flavin mononucleotide
[3] = designed as: ON switch for flavin mononucleotide, no ligand
[4] = ligand present: flavin mononucleotide, designed as: ON switch for flavin mononucleotide

Sequence	apparent Kd [1] [nM]	apparent Kd [2] [nM]	apparent Kd [3] [nM]	apparent Kd [4] [nM]
GGAGCAACAUGAGGAUCACCCAUGUAGGAUAUCGCUAUUGUAAUCAUGAAACAUGAUUACAAUAGCGAGAAGGACAUAUGCUCC	6.02	9.16	–	–
CGUGUUAACGAAGGAUAUGGAUACAUGAGGAUCACCCAUGUAUAUUUUGUGAUCUUGUUUAAGAUCCAGAAGGUCGUAUACACG	33.8	84.7	–	–
CUAUUCCGAGGAUAUACAUGAGGAUCACCCAUGUCGGGCCUCUGGCCUAAGGCCGAAAGUAGAAGGUGGGUUUC	64.6	61.5	–	–
ACUUAUGAAGGAUAUACUAGCGACAUGCACUCAACACGCGCACAUGAGGAUCACCCAUGUAGAAGGUCAAACAU	25.8	23.1	–	–
GUGUACAGAGGAUAUACUUAUGGAGUCACGAAAGUGGCUUCACAUGAGGAUCACCCAUGUAGAAGGCUGUACAC	28.1	31.1	–	–
GGAUUACAUGAGGAUCACCCAUGUAGAAGGCGCCUGGGAGACCAGCGCGAGGUAGAAGACCCGGGCGAGGAUAUACAGGAGGGC	25.5	56.4	–	–
AAGCGAGGGACAGGAUAUGCGGCGAAACUCGCCGCAGAAGGGUCGACAUGAGGAUCACCCAUGUCCUUACGCUCCACGUAGUGG	–	–	107	455
AAGUCUGGACGAGGAUAUCAGCUGUAUCUGGCGUCAACAUGAGGAUCACCCAUGUUGCUAUAGGGUGAGAAGGCGUUUGGGCAA	–	–	84.9	19.9
UGUGUGUGUGCAGGAUAUUUAAGAAGAACAUGAGGAUCACCCAUGUGAGGAUCACCCAUGUAAAAGGAGAAGGGCAGUGUGUGU	754	728	–	–
CCCGGCGAGUCGCUACGCCGAGAGCAGGAUAUUCCGCCGUGAUCUACAUGAGGAUCACCCAUGUGGAAGAAGGGCUACACAAAA	15.1	158	–	–
AGAUGACAAAGUCAUCUCUGACAGACAUGAGGAUCACCCAUGUAGGAUAUACUACUCAAAGAGUAGUAGAAGGACAUGUGUCUU	33	95.7	–	–
CCGUUCUGAGGAUAUCCACCCUCAUACAUGAGGAUCACCCAUGUUCACCCUUGGGUUCCCGGAGAAGGCAGUUUUC	232	467	–	–
UUAAAUCAUGUAGGAUAUGCAUGGCGAAGCUACGCAGAAGGACAUGAGGAUCACCCAUGUUAUAGCGACCAAGUUAGGUUGCAA	88.7	211	–	–
UUGAGGCACCAGAAGGACAUGAGGAUCACCCAUGUAGGAUAUGGGCAAGCCGACGUGCGCAGAUUGCUUAGUUGGGUAUCUUCU	–	–	43.2	10.4
CGAAUACGCGUGAGGAUAUCGUUCGAAUAUUGCGAUGAGAAGGCACAUGAGGAUCACCCAUGUAGGUAUCCUGG	73.2	120	–	–
AAAACAUACCGAGGAUAUUCAUAUAAUAAAUAAACAUGAGGAUCACCCAUGUGGCAAAAGCCUAGGGAGAAGGCGGAAUGCUAA	–	–	36	22.4
ACAUGAUAUGUAGGAUAUCACAACUUGUGUUAUAAAAUUGUAAUUUAGGAUUGAGAAGGACAUUUACAUGAGGAUCACCCAUGU	17.6	13.3	–	–
CGCAACUCAGAUCUUUUGAACAUGAGGAUCACCCAUGUAUUGAGAAGGAGGAAGAAGAGAGAUUCCUAGGAUAUCAGAGUUGCG	5.95	5.81	–	–
AAUGUGUGUGGAGGAUAUAUAACAUGACAACAAACACAUACAUGAGGAUCACCCAUGUCCCAUGUAUAGAAGGCCAUAUAUAUA	–	–	662	618
GCGCGUUGAGGAUAUACGAACAUGUCGCCAGAUGUCAUGGUACAUGAGGAUCACCCAUGUAGAAGGUGGUGCGC	208	352	–	–
CUUUUGUGAGGAUAUCAGUAUUAAAAAAAUAAAAUUACUACUGAGAAGGCACAUGAGGAUCACCCAUGUUCCUC	32.7	168	–	–
ACAUGAGGAUCACCCAUGUGAUGAUCUUCCAUGUCAUAUUUCAGAAGGCACGCAUGUUUAAUGAGUGAGGAUAUGGAAUAUGCG	802	553	–	–
CGAUAUGAUAGAGGAUAUGUAAUACAUGAGGAUCACCCAUGUUACAUGGGAAUUAUAAAUAAUUAACAGAAGGCUAUUCUAUCG	63.8	177	–	–
CCCGUGUUAGGAUAUACGGCACACCUGCCAGCAGGUGUAUAGUAGAAGGAACAUGAGGAUCACCCAUGUAUAGC	38.1	36	–	–
GUGAAGGUAGGAUAUACGAUAAUAUAGGGUAGAUAUAUAACACAUGAGGAUCACCCAUGUAGAAGGACCAAGUG	46.3	110	–	–
GUCCCGAGGGAGAAGGGCUAGAAGGUCCAGCUUAUGUGUGUUGCAACAUGAGGAUCACCCAUGUAGCAGGAUAUCCCUUGUACA	18.1	39.6	–	–
UAUAUAUAGUAAGGAUAUGUAAAUAUUUUAUAAACAGAAGGUACUGACAUGAGGAUCACCCAUGUUUUAGUGUGGGCAUGUAGA	79.2	139	–	–
CGCACUGAUAGAGGAUAUGUUGUACAUGAGGAUCACCCAUGUGUUUUUGUAUCAAUAUUUGUGAAACAGAAGGCUAUUAGUGCG	7.58	5.65	–	–

Sequence	apparent Kd [1] [nM]	apparent Kd [2] [nM]	apparent Kd [3] [nM]	apparent Kd [4] [nM]
CGAUAUUAUGCAGGAUAUCUCCCUUGAAUGAGGAGAGAAGGGCAUAGGGAGACAUAAGCCUUAUUACAUGAGGAUCACCCAUGU	9.67	8.35	–	–
GGAUGAGCAAUAGGAUAUGCUGGGAUUGAAUGGGUAGAAGGAUUUCUAGUGGUAAAGACAUGAGGAUCACCCAUGUCGCGGCCC	–	–	45.7	45.2
UGGUGGAAGCAGGAUAUGCUUGUUUUAUUGAUUGCAGAAGGGCUAACAUGAGGAUCACCCAUGUAAGAGGUGUU	428	196	–	–
UAAGACUAGCAUUGGUAUCUCCACAUGAGGAUCACCCAUGUUUAGGAUAUGAGCAGCAAAGCUGCUUAGAAGGAGACGCUAGUC	7.26	7.21	–	–
UUUUGGCGGGCAGGAUAUACUAAGACAUGAGGAUCACCCAUGUACUUGCAAGAUGUCCGUGUCGAGUAGAAGGGCCAAGCUAUA	4.97	7.8	–	–
UCAACCGGCGCCGGUUAAACAUGAGGAUCACCCAUGUACUCCAGAAGGCCGCCCAAGAACGGAGUGGAGGAUAUGGAGGUUCUC	–	–	45.1	28.7
GCGAUUAAGUAGAAGGUACGUUAUAAGACAAUGUAAGGAUAUACUGACAUGAGGAUCACCCAUGUAAAAUUAGUUUACUGUCGC	–	–	7.34	6.44
ACAAGACAUGAGGAUCACCCAUGUAAAGAAAACGCAGGAUAUGCAAAAAAAUUCAUGGGUGCAGAAGGGCGAAAAA	–	–	68.1	322
CCGCAUAUGCAGGAUAUCGUAUCGGAAACGAUACGAGAAGGGUAAACAUGAGGAUCACCCAUGUUCCUUAACGG	18	16.5	–	–
AGAAACUACGAGAAGGACAUGAGGAUCACCCAUGUUUCCACUUAGUGGUAUGUAGGAUAUCGUAGUUUCAGGAUCGUGAGAUCA	5.81	6.39	–	–
AAAACAUGAGGAUCACCCAUGUAAAGAUCGGUCGAUCAAGGUGAGGAUAUACAAUAAUUGAUGGAGUAGAAGGCACUGGGUUGA	–	–	227	127
ACGUCACAUGAGGAUCACCCAUGUCAGGCCGGACUAGGAUAUUAUCAUGCAGCGUGACCGUGAGAAGGAGUUGGAU	–	–	104	82.2
UUGGACUUCGUAGGAUAUGUAGGAUAUUCCUACAUGAGGAUCACCCAUGUUGACAUGGAAGAAGGACAGAAGGACGAUGUCCAU	–	–	257	4.12
UGGAUGGUAUGAGGAUAUGCGCGCGAAACGCGCGCAGAAGGCGUGUCAAUAGACAUGAGGAUCACCCAUGUACUAUCCAUCCAA	–	–	85.2	9.82
GGAUAGUGUCGUUAUCCGUAGCGAACAUGAGGAUCACCCAUGUAGGAUAUGUUAUUAAACUAAUAACAGAAGGGCGUUGGUCUC	121	147	–	–
ACAAGAUCAGGAUAUACAUGAGGAUCACCCAUGUAUAUAAAAAAAAAACUUUCUUCAUGUAGAAGGGAUCUUGU	17.4	46	–	–
AAUAUGAGCUGGAAUAAACUCAAAACAUGAGGAUCACCCAUGUAGGAUAUCAGCACGAUAAGUGCUGAGAAGGACAACCAGCUC	13.8	15.5	–	–
GGGUACAUCGGAGGAUAUCAUGUAAAUACAUGAGGAUCACCCAUGUCGAUGGCGACAUCGGAGAUUGAGAAGGCCGAUGUACCG	–	–	448	12.3
AAUAAGGGAGGAUAUGCGGAACGGUUUGUUCUCAGUGAGGCACAUGAGGAUCACCCAUGUAGAAGGCCCGGCAA	13.8	93.1	–	–
UUUUUAUUUAUAGGAUAUGGAAACAUGAGGAUCACCCAUGUAUGAUAAGAUAAAUUAUGAUAUAGCCAGAAGGAUAUUAUUUUU	–	–	28.5	35.9
AUGUUUCAUGUAGGAUAUGCAUACUGUUAGUAUGCAGAAGGACAUGAGGAUCACCCAUGUAUAUUAUCAUUACAUAUCAUACAU	60.4	492	–	–
ACAUGAGGAUCACCCAUGUUAAGCGAGGAUAUUUCACUGCACAUGAGGUUCGCCCAUGUCCUGCGGAAGAAGGUGCAAAUAAUU	–	–	48.1	23.4
UGCGUGGUCACAGGAUAUGCAAGAUAAACUUUAGCAGAAGGGUGAUCAAUUAGCUCAAUACCACAUGAGGAUCACCCAUGUCUA	–	–	62.9	314
AGAAUGGGCGAGAAGGGAGUACAUGAGGAUCACCCAUGUGGUUGAUGGUGCUCAGGAUAUCGAAGGACCAGGGAGCGUCUCUGG	185	302	–	–
AGCGAGAUAGGCGAGGAUAUGCUUUUUUGCACAUGAGGAUCACCCAUGUCUUUGUUUUUUGUUUUGCAGAAGGCGCAUUCUCUUU	–	–	18.9	41.2
CAGUACUGAGGAUAUACAUGAGGAUCACCCAUGUCCUAAAAGUAGGAUACUACUAUUAGUAGAAGGCAGUACUG	17.9	190	–	–
UCGUAUAAGGGCAUUACACAUGAGGAUCACCCAUGUACGUUAGAGGAUAUGCAUUCCAGUCGAACGUAGAAGGUUAGAGAAGGG	307	268	–	–
